167 variants from the RNAGym collection of RNA variant scans (doi:10.1126/science.aae0568) can be followed below.

First the molecules themselves.
B1: tRNA (parent)
chain: GUUCCGUUGGCGUAAUGGUAACGCGUCUCCCUCCUAAGGAGAAGACUGCGGGUUCGAGUCCCGUACGGAACG

Fewer inactive variants are shown than the library holds. Some results are limits rather than exact numbers.

This data set covers variants of B1. Put plainly: yeast fitness relative to wild type (ratio to wild type); higher = fitter; tRNA-Arg(CCU), competitive growth, 37 C, YPD. The procedure, abridged:
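Start and end populations of a pooled competition were compared by 100-nucleotide paired-end sequencing of gene amplicons. The Saccharomyces cerevisiae strains carried tRNA-Arg(CCU) gene variants at the native genomic locus, synthesised with a 3% per-site mutation rate at 69 sites, and competed in YPD at 37°C for 24 hours in six parallel replicates. Darwinian fitness relative to wild type was based on the change in genotype frequencies. Genotypes required ≥ 100 starting reads, and estimates < 0.5 were set to 0.5.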
As to C5A G12A G48A C61U, the yeast fitness is at most 0.5.
U3C C27G C30U G67A: the yeast fitness is 0.554.
Under U16C C22G C27G U53C C61A G68A stands at most 0.5.
Next, C33G C34G C46G: at most 0.5; C29U C34G A65G: 0.668.
Regarding C24G C30U C31U C61U G67C, the yeast fitness was at most 0.5.
As to C5A C46U, the yeast fitness is 0.997.
Turning to G9A C27G A37G U53A, the yeast fitness is at most 0.5.
Under U3A C11G stands 0.643.
Next, A36C A40U C46A G68C: 0.584; A43C U47A G58C: 0.689; G48A C49A: 0.969.
With G18C C22A, the yeast fitness was determined as 0.582.
Under U19C C29G C61U C66A stands at most 0.5.
Under G6C G25A A70C stands 0.631.
Regarding G10C C46A, the yeast fitness came out at 0.626.
Under C5G C22G C62A stands 0.509; under C30G C33G C60G, at most 0.5.
For the variant G6A C30A G39A U47A G63C, the yeast fitness is at most 0.5.
With A20G U26C G39A G50A, the yeast fitness was at most 0.5.
Next, C4G A20U C29U C49U: at most 0.5; A14C U16A A21C G56A: at most 0.5; G6C G39C A45U C61U: at most 0.5.
Under U2G G12C C49U stands at most 0.5; under G12C G18C G50C, at most 0.5.
Next, C27U C31G A69C: 0.604; C27U G56C: 0.595.
A14U A15G C31A C34G C61U: the yeast fitness was at most 0.5.
Next, C29G A37C G63A: at most 0.5.
Next, C4A C33G A57G: 0.576.
Next, C4A U53C G67C: 0.537; C4G G9C C46A U59A U64A: at most 0.5; C30G C49G: 0.635.
As to G23A U26C C29U C33G, the yeast fitness was at most 0.5.
With G9C A20G A36U, the yeast fitness was at most 0.5.
With C11U U47C A57G A69U, the yeast fitness was determined as 0.565.
For the variant U32A A37C G51C A57U, the yeast fitness is at most 0.5.
For C29G G50A A57U A70U, the yeast fitness is at most 0.5.
Next, A45C G48C G50A U53C C66A: at most 0.5; C22U C55U: 0.686; G23C C46U A70U: 0.622.
Next, U7A A21C C33A A45U A69U: at most 0.5; C30U A45U: 0.955; G17C C24U G41A: at most 0.5.
Under A21U A45U G50C U64G stands at most 0.5; under G9A G38A C62U, 0.939; under U8C C22U C30U C33U A45C, at most 0.5.
Take A14G U32G C60U C62U: the yeast fitness amounted to 0.539.
As for G9A C66A, the yeast fitness worked out at 0.775.
In the case of A14C C24G G39A A43G, the yeast fitness was at most 0.5.
Take C24U C30A A37G U64A C66U A70G: the yeast fitness was at most 0.5.
Next, C29U U47C G67U A69U: at most 0.5; U16C C29G U53A: at most 0.5; G6C G38C A43C G51C G56C: 0.526.
As to C5A C24G C49U, the yeast fitness was at most 0.5.
Next, A37G G44A C66U: 0.731; U3A G56C: 0.716; G50A A65G: 1.03.
Turning to U3C G9A U28G, the yeast fitness stood at 0.59.
Under U16A C22A stands 0.941.
In the case of U35C C55U C62A, the yeast fitness was determined as 0.527.
With G9A C31U C49U A69C, the yeast fitness is at most 0.5.
For the variant U7G C61U A70G, the yeast fitness is 0.669.
Take A14U A43G G63C: the yeast fitness was at most 0.5.
As for A36C A42U A65U, the yeast fitness worked out at 0.647.
As to C24G C33G U53C C55U, the yeast fitness is 0.567.
Under A37G C60U A70U stands at most 0.5; under U13A C30U G39C C55G, 0.545.
Under A15U A20G A43C stands 0.593; under A14C A42U C60G A70G, at most 0.5.
Next, C11A G17A C33U: at most 0.5; U3C G25A A37U: 0.574; G10A G56A A69U: 0.601.
Consider A15C A36U C55A A65U, for which the yeast fitness was at most 0.5.
Next, U3C G23A U28G: at most 0.5.
Under C5A C29U A69U stands 0.632.
Under G9A G18A C24G A45U stands 0.52; under A21U C22U C30G U59G A65U, at most 0.5; under G25C C66U A69C, 0.685.
Consider G23C G38C A40U G58C, for which the yeast fitness is at most 0.5.
U16A C60G G67A: the yeast fitness was at most 0.5.
Turning to C24A C29G U32G G38A U47A, the yeast fitness was at most 0.5.
Under U2G A20C G25A A69C stands at most 0.5; under G9C G18C G44A, 0.526.
Regarding C34U C49U C55U G67A, the yeast fitness was at most 0.5.
For the variant C31U G52C C60A, the yeast fitness stood at 0.632.
Under U16A A69C stands 0.969; under G6A A14C G41A A42U G56A G63C, 0.665.
Under C29G G39C A65C stands 0.546; under U8A C22G A36U, at most 0.5.
Take C30G A37U C61U: the yeast fitness was at most 0.5.
Next, U26C C29A A36C: at most 0.5; G17C G50A: 0.616.
With G38C A40U C61G, the yeast fitness was at most 0.5.
Under U35A A40U A57U stands 0.625.
Next, C5U C22G C24G C31U A70C: at most 0.5; G12C G41C C60G: at most 0.5; C33G G38C C46A: 0.551.
As to U3A C5G U7C U35A A40U C46G U53A G68C, the yeast fitness was at most 0.5.
Under C30U A45U C49G stands 0.713; under G39A C61G, 0.585.
Next, C5G U26C A43G U47C: at most 0.5.
Regarding G38A A43G, the yeast fitness turned out to be 0.607.
Next, C5G C27U C34A G51A: at most 0.5; G10A A20U U35C G48C: 0.723.
Next, U8A G18A G67U A69C: at most 0.5; G6A C55U G58A G67A: at most 0.5; U8A A42U U47C C55G: at most 0.5.
As for C30A G44A A45C A70U, the yeast fitness was at most 0.5.
Under A37C A42C C46A A70C stands at most 0.5.
Next, G18C A45C G52A A65C: at most 0.5; G6C C34U C66U A70U: 0.639.
U13G A21C: the yeast fitness was 0.611.
Under G9C G12C A14G A20C stands at most 0.5; under G17C C29G A37C U64C, 0.771; under G9C A21U U54A A70G, at most 0.5.
As for C31A A43C, the yeast fitness stood at 0.832.
For the variant G12A A43U A45C U54C G67C, the yeast fitness worked out at 0.525.
As to G51A C61U A65G A69C, the yeast fitness amounted to 1.07.
Consider C29G G41A U47G, for which the yeast fitness was at most 0.5.
Next, U7G A20U C46G A57U A69C: 0.623.
Next, C5U G50A C66A: at most 0.5; C5U A36G C55G: at most 0.5.
Under U7A C22U stands 0.798.
Take G9A A40U A65U: the yeast fitness was determined as 0.718.
For the variant A14G A20U A36U G51C G52C C60U G67A, the yeast fitness is at most 0.5.
For C5U C11A C24G C27G A36U G38C C60A C66A, the yeast fitness was at most 0.5.
Next, C5A G9A G41A U53C U64A: at most 0.5; C11A G18A C49A C62G: at most 0.5; U2C U26C C61G G63A A69U: 0.56.
Turning to A15U U32A G44A A65C, the yeast fitness was at most 0.5.
Under G25A A69U stands 1.04.
Under U2A G9C U35A A36G stands at most 0.5.
Take A14C G18A C22G C49A U59C A69G: the yeast fitness was at most 0.5.
Next, C62A A69G A70G: 0.614.
Regarding U16C C22U A65U, the yeast fitness was at most 0.5.
Under U26A G44C A57C A69U stands 0.653; under U8C G48A, 0.899; under C46G C55G, 0.722.
U16A C29G C30U A40U A70G: the yeast fitness was at most 0.5.
Next, U3A G25C: 1.03; G10C A14U C62U: 0.51; G23C C46U G67A: 0.564.
On to U8A G58A, for which the yeast fitness stood at 0.771.
Regarding C11U C62G G63A, the yeast fitness was determined as 0.529.
Under G9C G17C C27G U35A C49A stands at most 0.5; under G12A A20C C29A, at most 0.5.
Regarding G18C C24G C46G, the yeast fitness is at most 0.5.
In the case of C29G U35A A36C, the yeast fitness was at most 0.5.
Under C49U U53A G68A stands at most 0.5.
Regarding C22A C49G G67A, the yeast fitness was at most 0.5.
Next, A21G U53A U54A: at most 0.5.
For the variant G23C G56A A70U, the yeast fitness was at most 0.5.
For the variant C22G A40U A43U, the yeast fitness is 0.503.
Under U13G U32C C33U C62U A65G stands at most 0.5.
For the variant U26A A36U, the yeast fitness amounted to 0.606.
As for A20C A21G A69C, the yeast fitness is 0.825.
Under A15U G52A stands 0.606; under A20C A21C A45G, at most 0.5.
Next, C4A U8A: 0.694; G25C C31A A65C: 0.678.
Next, G9C C27A U28G: at most 0.5; C4U C22G U59C: 0.712.
For the variant G12A C27U U32A, the yeast fitness was 0.702.
Take C4G U13G: the yeast fitness was determined as 0.882.
Next, C5U G38C G48C G52A: at most 0.5.
Next, C11U G51C U59G: 0.534.
